Test [1] concerns Aspergillus niger. Briefly: Antifungal activity against Aspergillus niger ATCC 1004 at <100 ug/ml at pH 5.6 after 5 days in absence of 10% beef serum. The test is classed as functional, organism-based. In outline:
(§1)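 Agar-dilution MIC in Sabouraud dextrose agar at pH 5.6 or 7.0, with or without 10% beef serum. Plates were incubated at 28 °C for 5 days. MIC is the lowest concentration (µg/mL) giving 100% inhibition. Steps were 1 µg/mL up to 10, 2 µg/mL from 10–20, and 10 µg/mL from 20–100; 100 µg/mL was the top level, and no inhibition there is scored as >100.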

For test [2], the system named is Trichophyton mentagrophytes. Briefly: Antifungal activity against Trichophyton mentagrophytes ATCC 9129 at pH 5.6 after 5 days in absence of 10% beef serum. Type of test: functional. Conditions: Trichophyton mentagrophytes, ATCC 9129, 120 h; read-out: MIC. In outline:
as §1

Test [3] relates to Aspergillus niger. Briefly: Antifungal activity against Aspergillus niger ATCC 1004 at <100 ug/ml at pH 5.6 after 5 days in presence of 10% beef serum. Type of test: functional, organism-based. In outline:
as §1

The subject of test [4] is Candida albicans. Briefly: Antifungal activity against Candida albicans ATCC 10231 at <100 ug/ml at pH 5.6 after 20 h in absence of 10% beef serum.
For test [5], the system named is Candida albicans. Briefly: Antifungal activity against Candida albicans ATCC 10231 at <100 ug/ml at pH 7 after 20 h in presence of 10% beef serum.
The subject of test [6] is Aspergillus niger. The experiment in a line: Antifungal activity against Aspergillus niger ATCC 1004 at <100 ug/ml at pH 7 after 5 days in absence of 10% beef serum. The test is classed as functional, organism-based. The procedure, abridged: as §1
For test [7], the system named is Mucor mucedo. The experiment in a line: Antifungal activity against Mucor mucedo ATCC 7941 at <100 ug/ml at pH 7 after 20 h in absence of 10% beef serum.
In test [8] the test system is Mucor mucedo. The experiment in a line: Antifungal activity against Mucor mucedo ATCC 7941 at <100 ug/ml at pH 7 after 20 h in presence of 10% beef serum.
Test [9] has as its system Candida albicans. The experiment in a line: Antifungal activity against Candida albicans ATCC 10231 at <100 ug/ml at pH 5.6 after 20 h in presence of 10% beef serum.
The subject of test [10] is Mucor mucedo. Briefly: Antifungal activity against Mucor mucedo ATCC 7941 at <100 ug/ml at pH 5.6 after 20 h in absence of 10% beef serum.
For test [11], the system named is Mucor mucedo. The experiment in a line: Antifungal activity against Mucor mucedo ATCC 7941 at <100 ug/ml at pH 5.6 after 20 h in presence of 10% beef serum.
The test system of test [12] is Trichophyton mentagrophytes. The experiment in a line: Antifungal activity against Trichophyton mentagrophytes ATCC 9129 at pH 5.6 after 5 days in presence of 10% beef serum. The test is classed as functional. The settings on record: Trichophyton mentagrophytes, ATCC 9129, 120 h; read-out: MIC. In outline: as §1
The test system of test [13] is Aspergillus niger. Briefly: Antifungal activity against Aspergillus niger ATCC 1004 at <100 ug/ml at pH 7 after 5 days in presence of 10% beef serum. Type of test: functional, organism-based. In outline: as §1
In test [14] the test system is Trichophyton mentagrophytes. Briefly: Antifungal activity against Trichophyton mentagrophytes ATCC 9129 at pH 7 after 5 days in presence of 10% beef serum. The test is classed as functional. Conditions: Trichophyton mentagrophytes, ATCC 9129, 120 h; read-out: MIC. The procedure, abridged: as §1
The test system of test [15] is Trichophyton mentagrophytes. Briefly: Antifungal activity against Trichophyton mentagrophytes ATCC 9129 at pH 7 after 5 days in absence of 10% beef serum. The test is classed as functional. Conditions: Trichophyton mentagrophytes, ATCC 9129, 120 h; read-out: MIC. The procedure, abridged:
as §1

In test [16] the test system is Candida albicans. Briefly: Antifungal activity against Candida albicans ATCC 10231 at <100 ug/ml at pH 7 after 20 h in absence of 10% beef serum.
Test [17] deals with Trichophyton mentagrophytes. Briefly: Antifungal activity against Trichophyton mentagrophytes ATCC 9129 at <100 ug/ml at pH 7 after 5 days in presence of 10% beef serum. Type of test: functional, organism-based. In outline: as §1
Test [18] deals with Mucor mucedo. The experiment in a line: Antifungal activity against Mucor mucedo ATCC 7941 at pH 7 after 20 h in presence of 10% beef serum. Conditions: ATCC 7941, 20 h.
For test [19], the system named is Mucor mucedo. The experiment in a line: Antifungal activity against Mucor mucedo ATCC 7941 at pH 5.6 after 20 h in presence of 10% beef serum. Conditions: ATCC 7941, 20 h.
Test [20] concerns Mucor mucedo. Briefly: Antifungal activity against Mucor mucedo ATCC 7941 at pH 7 after 20 h in absence of 10% beef serum. The settings on record: ATCC 7941, 20 h.
The test system of test [21] is Candida albicans. The experiment in a line: Antifungal activity against Candida albicans ATCC 10231 at pH 5.6 after 20 h in absence of 10% beef serum. The settings on record: ATCC 10231, 20 h.
In test [22] the test system is Candida albicans. Briefly: Antifungal activity against Candida albicans ATCC 10231 at pH 7 after 20 h in presence of 10% beef serum. Conditions: ATCC 10231, 20 h.
Test [23] relates to Candida albicans. Briefly: Antifungal activity against Candida albicans ATCC 10231 at pH 7 after 20 h in absence of 10% beef serum. Conditions: ATCC 10231, 20 h.
For test [24], the system named is Candida albicans. The experiment in a line: Antifungal activity against Candida albicans ATCC 10231 at pH 5.6 after 20 h in presence of 10% beef serum. The settings on record: ATCC 10231, 20 h.

Converted amounts (≈) assume the structure as drawn. Structures can show the parent of a compound that is named as a salt. The source made the active and inactive calls. No cut-off for these calls is given here.

Inhibition and MIC data for ten molecules are collected here from ChEMBL document CHEMBL3244142, “Antifungal properties of 2-bromo-3-fluorosuccinic acid esters and related compounds” (1977).

What is called MIC is the least concentration at which growth counts as inhibited. In the case of `CCCCCOC(=O)/C=C\C(=O)OCCCCC`, the inhibition result in the test with Aspergillus niger [1], in the test on Aspergillus niger [3], in the test on Candida albicans [4], with Candida albicans [5], in the test on Aspergillus niger [6] and in the test on Mucor mucedo [7] was “inactive” throughout. Moreover, the inhibition entry in the test with Mucor mucedo [8], in the test on Candida albicans [9], in the test on Mucor mucedo [10], in the test on Mucor mucedo [11], in the test with Aspergillus niger [13] and in the test on Candida albicans [16] was “inactive” each time. The MIC in test [2] was 10 µg/mL (≈ 39 µM); in test [12], 50 µg/mL; in [14], 60 µg/mL; in [15], 30 µg/mL (≈ 117 µM).

Consider `CCOC(=O)/C=C\C(=O)OCC` [DIETHYL MALEATE], for which the inhibition result in the test with Aspergillus niger [1], in the test on Aspergillus niger [3], in the test on Candida albicans [4], in the test with Candida albicans [5], with Aspergillus niger [6] and in the test on Mucor mucedo [7] was “inactive” throughout. Also, the inhibition result in the test with Mucor mucedo [8], in the test with Candida albicans [9], in the test on Mucor mucedo [10], in the test with Mucor mucedo [11], with Aspergillus niger [13] and in the test on Candida albicans [16] was “inactive” each time. Further, the MIC in [2] was determined as 50 µg/mL; in test [12] it was 60 µg/mL; in test [14], 100 µg/mL; in [15], 90 µg/mL.

On to `CCCCOC(=O)/C=C/C(=O)OCCCC`, for which the inhibition entry (in test [17]; in the test on Aspergillus niger [1]; in the test with Aspergillus niger [3]; with Candida albicans [4]; with Candida albicans [5]; in the test with Aspergillus niger [6]) was “inactive” each time. The inhibition entry with Mucor mucedo [7], in the test on Mucor mucedo [8], in the test with Candida albicans [9], in the test on Mucor mucedo [10], in the test with Mucor mucedo [11] and in the test on Aspergillus niger [13] was “inactive” each time. Further, the inhibition result in the test with Candida albicans [16] is “inactive”. The MIC stood at 7 µg/mL (≈ 30.7 µM) in [2], 60 µg/mL in test [12] and 30 µg/mL (≈ 131 µM) in [15].

As for `COC(=O)C(Br)CF` (stereo unspecified), the inhibition entry (in [17]; with Aspergillus niger [1]; in the test with Aspergillus niger [3]; in the test with Candida albicans [4]; with Candida albicans [5]; in the test on Aspergillus niger [6]) was “inactive” in each case. In addition, the inhibition result in the test on Candida albicans [9], with Aspergillus niger [13] and in the test with Candida albicans [16] was “inactive” in each case. Besides, the minimal inhibitory concentration (MIC) in [2] is 50 µg/mL (≈ 270 µM); in the test with Mucor mucedo [18] it was 30 µg/mL; in the test on Mucor mucedo [19] it was 18 µg/mL; in test [12], 100 µg/mL; against Mucor mucedo [20], 9 µg/mL (≈ 48.7 µM); in test [15], 100 µg/mL (≈ 541 µM).

On to `CCCCOC(=O)[C@@H](F)[C@@H](Br)C(=O)OCCCC` (relative stereo), for which the inhibition result in the test with Aspergillus niger [1], in the test with Aspergillus niger [3], with Aspergillus niger [6] and in the test on Aspergillus niger [13] was “inactive” in each case. Besides, the minimum inhibitory concentration (MIC) in test [2] was determined as 3 µg/mL (≈ 9.17 µM); with Mucor mucedo [18], 50 µg/mL; against Candida albicans [21] it was 9 µg/mL (≈ 27.5 µM); with Mucor mucedo [19], 30 µg/mL; in the test with Candida albicans [22], 50 µg/mL; against Candida albicans [23] it was 40 µg/mL (≈ 122 µM). Also, the MIC in [12] worked out at 20 µg/mL; in the test on Candida albicans [24] it was 20 µg/mL; in [14] it was 30 µg/mL; with Mucor mucedo [20] it was 20 µg/mL (≈ 61.1 µM); in test [15], 4 µg/mL (≈ 12.2 µM).

As to `CCCOC(=O)/C=C\C(=O)OCCC`, the inhibition entry in the test on Aspergillus niger [1], in the test on Aspergillus niger [3], in the test with Candida albicans [4], in the test on Candida albicans [5], with Aspergillus niger [6] and with Mucor mucedo [7] was “inactive” in each case. The inhibition entry in the test with Mucor mucedo [8], with Candida albicans [9], with Mucor mucedo [10], with Mucor mucedo [11], with Aspergillus niger [13] and with Candida albicans [16] was “inactive” each time. The MIC in test [2] is 14 µg/mL (≈ 69.9 µM); in test [12], 40 µg/mL; in [14], 60 µg/mL; in [15], 50 µg/mL (≈ 250 µM).

With `COC(=O)CC(F)C(Br)C(=O)OC` (stereo unspecified), the inhibition result in the test with Aspergillus niger [1], with Aspergillus niger [3], in the test on Aspergillus niger [6] and in the test on Aspergillus niger [13] was “inactive” each time. In addition, the minimal inhibitory concentration (MIC) in [2] stood at 16 µg/mL (≈ 62.2 µM); with Mucor mucedo [18], 60 µg/mL; with Candida albicans [21], 90 µg/mL (≈ 350 µM); with Mucor mucedo [19] it was 50 µg/mL; with Candida albicans [22], 90 µg/mL; against Candida albicans [23] it was 90 µg/mL (≈ 350 µM). For the same molecule, the MIC came to 18 µg/mL in test [12]; 90 µg/mL with Candida albicans [24]; 40 µg/mL in [14]; 40 µg/mL (≈ 156 µM) with Mucor mucedo [20]; 16 µg/mL (≈ 62.2 µM) in [15].

For the molecule `CCCCOC(=O)/C=C\C(=O)OCCCC`, the inhibition entry in the test with Aspergillus niger [1], in the test with Aspergillus niger [3], with Candida albicans [4], in the test with Candida albicans [5], in the test on Aspergillus niger [6] and in the test with Mucor mucedo [7] was “inactive” in each case. The inhibition result with Mucor mucedo [8], in the test on Candida albicans [9], with Mucor mucedo [10], in the test with Mucor mucedo [11], with Aspergillus niger [13] and in the test with Candida albicans [16] was “inactive” each time. Further, the minimal inhibitory concentration (MIC) came to 8 µg/mL (≈ 35 µM) in [2], 30 µg/mL in test [12], 50 µg/mL in test [14] and 30 µg/mL (≈ 131 µM) in test [15].

With `COC(=O)/C=C\C(=O)OC` [DIMETHYL MALEATE], the inhibition result in the test with Aspergillus niger [1], with Aspergillus niger [3], in the test with Candida albicans [4], in the test on Candida albicans [5], with Aspergillus niger [6] and with Mucor mucedo [7] was “inactive” in each case. Also, the inhibition entry with Mucor mucedo [8], with Candida albicans [9], in the test on Mucor mucedo [10], with Mucor mucedo [11], with Aspergillus niger [13] and in the test with Candida albicans [16] was “inactive” each time. Besides, the minimum inhibitory concentration (MIC) in test [2] came to 40 µg/mL; in [12], 50 µg/mL; in [14], 60 µg/mL; in test [15] it was 30 µg/mL.

Take `CCCCOC(=O)[C@H](F)[C@@H](Br)C(=O)OCCCC` (relative stereo): the inhibition entry with Aspergillus niger [1], in the test on Aspergillus niger [3], in the test with Aspergillus niger [6], in the test on Mucor mucedo [8] and in the test with Aspergillus niger [13] was “inactive” each time. Moreover, the MIC is less than 1 µg/mL in test [2]; 20 µg/mL (≈ 61.1 µM) against Candida albicans [21]; 80 µg/mL with Mucor mucedo [19]; 90 µg/mL in the test with Candida albicans [22]; 30 µg/mL (≈ 91.7 µM) against Candida albicans [23]; 30 µg/mL in [12]. In addition, the minimum inhibitory concentration (MIC) amounted to 80 µg/mL with Candida albicans [24], 50 µg/mL in test [14], 14 µg/mL (≈ 42.8 µM) in the test on Mucor mucedo [20] and 30 µg/mL (≈ 91.7 µM) in test [15].
